Drawing on ChEMBL document CHEMBL3875149, “New piperidine-hydrazone derivatives: Synthesis, biological evaluations and molecular docking studies as AChE and BChE inhibitors” (Eur J Med Chem, 2016), this text covers IC50 and A0.5 for 20 compounds.

Series [1] in a line: Antioxidant activity assessed as inhibition of beta carotene/ linoleic acid peroxidation after 120 mins by spectrophotometric analysis. The format is functional. In outline: (§1)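 Spectrophotometric radical-scavenging or β-carotene bleaching test, with DMSO as negative control and BHT and α-tocopherol as positive controls. The value is reported as IC50 in µM.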
Series [2] in a line: Antioxidant activity assessed as cupric reducing capacity after 1 hr by spectrophotometric analysis. The format is functional.
Series [3] can be described thus: Antioxidant activity assessed as ABTS radical scavenging activity by spectrophotometric analysis. It is filed as functional. An outline of the steps: as §1
Series [4] can be described thus: Antioxidant activity assessed as DPPH free radical scavenging activity after 2 hrs by spectrophotometric analysis. The format is functional. In outline:
as §1

Series [5] is described as follows: Cytotoxicity against human BJ cells assessed as decrease in cell viability after 24 hrs by MTT assay. The format is toxicity, cell-based. In outline:
(§2)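 A549 cells were kept in RPMI and BJ fibroblasts in EMEM, each with 10% FBS and 1% penicillin/streptomycin at 37℃ and 5% CO2. MTT was added at 0.5 mg/mL final for 3 h, formazan was dissolved in DMSO and read at 540 nm. Survival is expressed as % of the 0.1% DMSO control, and IC50 was derived from it.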
Background: Tetrazolium assays rely on reduction of a dye to a coloured formazan, in cell work by metabolically active cells.

In another series the target is Acetylcholinesterase (Electrophorus electricus, UniProt O42275). As to the kind of experiment: Inhibition of electric eel acetylcholinesterase using acetylthiocholine iodide as substrate by Ellman's method. (In general: In Ellman's method for cholinesterases, released thiocholine reacts with DTNB.)
Acetylcholinesterase, sequence (O42275 whole entry): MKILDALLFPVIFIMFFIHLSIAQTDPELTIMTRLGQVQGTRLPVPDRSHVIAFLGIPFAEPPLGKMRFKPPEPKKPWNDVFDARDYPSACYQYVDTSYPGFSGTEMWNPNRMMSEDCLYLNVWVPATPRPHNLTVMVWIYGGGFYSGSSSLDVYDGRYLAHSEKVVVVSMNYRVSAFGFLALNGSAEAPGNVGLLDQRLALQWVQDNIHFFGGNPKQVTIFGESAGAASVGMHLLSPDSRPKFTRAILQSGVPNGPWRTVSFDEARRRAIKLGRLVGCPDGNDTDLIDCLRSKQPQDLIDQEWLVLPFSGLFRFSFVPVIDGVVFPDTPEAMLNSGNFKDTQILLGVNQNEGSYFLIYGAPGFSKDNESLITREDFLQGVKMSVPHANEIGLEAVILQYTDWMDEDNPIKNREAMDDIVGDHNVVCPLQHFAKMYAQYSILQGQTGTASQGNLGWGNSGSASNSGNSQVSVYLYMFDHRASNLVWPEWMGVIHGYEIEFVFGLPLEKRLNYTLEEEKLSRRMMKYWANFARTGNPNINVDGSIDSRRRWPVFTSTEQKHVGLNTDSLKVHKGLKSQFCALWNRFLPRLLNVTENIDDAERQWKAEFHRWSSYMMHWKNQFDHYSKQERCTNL
The target in the next series is Cholinesterase (Equus caballus, UniProt P81908). The series is described as follows: Inhibition of horse serum butyrylcholinesterase by Ellman's method. An outline of the steps: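 Spectrophotometric Ellman assay using horse serum BChE, run alongside a parallel electric eel AChE assay. Inhibition reported as IC50 in µM.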
Cholinesterase, sequence (P81908 whole entry): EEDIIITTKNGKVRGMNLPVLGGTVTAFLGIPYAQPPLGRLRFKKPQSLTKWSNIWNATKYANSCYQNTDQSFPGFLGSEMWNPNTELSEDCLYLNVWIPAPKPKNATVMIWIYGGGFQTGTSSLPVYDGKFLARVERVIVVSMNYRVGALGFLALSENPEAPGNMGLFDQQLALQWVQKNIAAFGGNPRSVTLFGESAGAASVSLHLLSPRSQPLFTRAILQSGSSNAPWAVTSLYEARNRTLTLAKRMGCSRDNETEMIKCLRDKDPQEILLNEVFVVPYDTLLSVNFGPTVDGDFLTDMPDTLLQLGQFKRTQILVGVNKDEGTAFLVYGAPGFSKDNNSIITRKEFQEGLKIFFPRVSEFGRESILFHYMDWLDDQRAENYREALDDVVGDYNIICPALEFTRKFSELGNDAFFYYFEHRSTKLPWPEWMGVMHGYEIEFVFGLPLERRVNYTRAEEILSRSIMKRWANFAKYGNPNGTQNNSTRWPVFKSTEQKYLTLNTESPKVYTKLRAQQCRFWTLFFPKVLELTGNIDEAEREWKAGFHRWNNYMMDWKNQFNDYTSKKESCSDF
Series [6] in a line: Cytotoxicity against human A549 cells assessed as decrease in cell viability after 24 hrs by MTT assay. The settings on record: A549, 24 h. The format is functional, cell-based. In outline: as §2

A value given as a limit tells only on which side of the number the result lay.

As usually defined, the IC50 is the midpoint of a concentration-inhibition curve. Take `Cc1cc(C(C)(C)C)c(O)c(C(C)(C)C)c1` [BUTYLATED HYDROXYTOLUENE]: the half-maximal inhibitory concentration (IC50) in series [1] is 2.34 µM; in series [3], 2.91 µM; in series [4], 55 µM. For the same compound, the A0.5 in series [2] amounted to 3.8 µM.

With `CCOC(=O)N1CCC(=NNC(=O)c2ccc(C(F)(F)F)cc2)CC1`, in series [5], the IC50 at 24 h was greater than 400 µM. Also, the half-inhibitory concentration (IC50) is 49.3 µM in series [1]; 136 µM at Acetylcholinesterase; 91.6 µM against Cholinesterase; 23.5 µM in series [3]; 33.8 µM in series [4]. In series [2], the A0.5 stood at 51.4 µM.

For `CCOC(=O)N1CCC(=NNC(=O)c2ccc(C(F)(F)F)cc2F)CC1`, the concentration for half-maximal inhibition (IC50) at 24 h in series [5] was greater than 400 µM. Further, the half-maximal inhibitory concentration (IC50) in series [1] is 77.4 µM; against Acetylcholinesterase it was 123 µM; in series [6], greater than 400 µM; on Cholinesterase, 95.1 µM; in series [3] it was 59.5 µM; in series [4] it was 86 µM. The A0.5 in series [2] was 27.3 µM.

`O=[N+]([O-])c1ccc(NN=C2CC(c3ccccc3)NC(c3ccccc3)C2)c([N+](=O)[O-])c1` (configuration not stated): the IC50 at 24 h in series [5] was greater than 400 µM. Moreover, the 50% inhibitory concentration (IC50) is 28.2 µM in series [1], greater than 400 µM in series [6], 19.2 µM in series [3] and 20 µM in series [4]. Also, the A0.5 in series [2] stood at 29.2 µM.

For `CCOC(=O)N1CCC(=NNC(=O)c2ccc(Cl)cc2)CC1`, in series [5], the half-maximal inhibitory concentration (IC50) at 24 h was greater than 400 µM. The IC50 in series [1] was 72.3 µM; against Acetylcholinesterase, 81.8 µM; in series [6], greater than 400 µM; against Cholinesterase, 69.5 µM; in series [3], 63.9 µM; in series [4], 59 µM. In addition, the A0.5 in series [2] was determined as 23.5 µM.

Turning to `O=C(NN=C1CC(c2ccccc2)NC(c2ccccc2)C1)c1ccc(F)cc1C(F)(F)F` (configuration not stated), in series [5], the 50% inhibitory concentration (IC50) at 24 h was greater than 400 µM. The IC50 in series [1] was 115 µM; on Acetylcholinesterase it was 49.5 µM; in series [6], greater than 400 µM; against Cholinesterase it was 52.4 µM; in series [3] it was 88.5 µM; in series [4], 88.3 µM. The A0.5 in series [2] was determined as 88.2 µM.

Consider `CCOC(=O)N1CCC(=NNC(=O)c2ccc(F)cc2C(F)(F)F)CC1`, for which the concentration for half-maximal inhibition (IC50) at 24 h in series [5] is greater than 400 µM. Moreover, the 50% inhibitory concentration (IC50) was 68.2 µM in series [1]; 124 µM on Acetylcholinesterase; greater than 400 µM in series [6]; 99.6 µM against Cholinesterase; 41.9 µM in series [3]; 86.8 µM in series [4]. Besides, the A0.5 in series [2] was 25.6 µM.

For `Cc1c(C)c2c(c(C)c1O)CC[C@@](C)(CCC[C@H](C)CCC[C@H](C)CCCC(C)C)O2` [ALPHA-TOCOPHEROL], the half-inhibitory concentration (IC50) in series [1] came to 4.5 µM; in series [3], 4.87 µM; in series [4], 12.3 µM. For the same compound, the A0.5 in series [2] was determined as 40.5 µM.

As for `CCOC(=O)N1CCC(=NNC(=O)c2ccc(C)cc2)CC1`, the IC50 at 24 h in series [5] is greater than 400 µM. In addition, the IC50 is 52.5 µM in series [1]; 94.8 µM at Acetylcholinesterase; greater than 400 µM in series [6]; 76.9 µM at Cholinesterase; 28.1 µM in series [3]; 75.5 µM in series [4]. Further, in series [2], the A0.5 amounted to 11.1 µM.

For `COc1ccc(C(=O)NN=C2CC(c3ccccc3)NC(c3ccccc3)C2)cc1` (configuration not stated), the IC50 at 24 h in series [5] is greater than 400 µM. The half-inhibitory concentration (IC50) in series [1] is 34.5 µM; against Acetylcholinesterase it was 92.2 µM; in series [6], greater than 400 µM; at Cholinesterase, 110 µM; in series [3] it was 27.9 µM; in series [4], 75.8 µM. Besides, in series [2], the A0.5 was determined as 77.7 µM.

With `CCOC(=O)N1CCC(=NNC(=O)c2ccc([N+](=O)[O-])cc2)CC1`, the IC50 at 24 h in series [5] is greater than 400 µM. Besides, the IC50 in series [1] was 40.2 µM; against Acetylcholinesterase, 125 µM; in series [6] it was greater than 400 µM; at Cholinesterase, 156 µM; in series [3], 10.9 µM; in series [4], 51.7 µM. For the same compound, the A0.5 in series [2] is 13.3 µM.

Regarding `O=C(NN=C1CC(c2ccccc2)NC(c2ccccc2)C1)c1ccccc1` (configuration not stated), the IC50 at 24 h in series [5] is greater than 400 µM. Also, the IC50 in series [1] was 41.9 µM; on Acetylcholinesterase, 99.7 µM; in series [6], greater than 400 µM; against Cholinesterase, 66 µM; in series [3], 238 µM; in series [4] it was 42 µM. The A0.5 in series [2] worked out at 45.4 µM.

With `O=C(NN=C1CC(c2ccccc2)NC(c2ccccc2)C1)c1ccc([N+](=O)[O-])cc1` (configuration not stated), in series [5], the IC50 at 24 h was greater than 400 µM. The half-maximal inhibitory concentration (IC50) in series [1] was 45.2 µM; against Acetylcholinesterase, 63.9 µM; in series [6] it was greater than 400 µM; against Cholinesterase, 86.8 µM; in series [3], 170 µM; in series [4], 88.1 µM. For the same compound, the A0.5 in series [2] was found to be 17.8 µM.

For `O=C(NN=C1CC(c2ccccc2)NC(c2ccccc2)C1)c1ccc(Cl)cc1` (configuration not stated), the half-maximal inhibitory concentration (IC50) at 24 h in series [5] was greater than 400 µM. The IC50 in series [1] was 43.6 µM; on Acetylcholinesterase, 41.2 µM; in series [6] it was greater than 400 µM; at Cholinesterase, 35.3 µM; in series [3], 67.9 µM; in series [4], 96.7 µM. In addition, the A0.5 in series [2] came out at 49.8 µM.

For `O=C(NN=C1CC(c2ccccc2)NC(c2ccccc2)C1)c1ccc(C(F)(F)F)cc1F` (configuration not stated), the half-inhibitory concentration (IC50) at 24 h in series [5] was greater than 400 µM. Moreover, the IC50 in series [1] was 41.1 µM; against Acetylcholinesterase, 90.1 µM; in series [6] it was greater than 400 µM; against Cholinesterase, 117 µM; in series [3], 63.5 µM; in series [4] it was 70.2 µM. The A0.5 in series [2] was 85.2 µM.

As to `CCOC(=O)N1CCC(=NNC(=O)c2ccc(OC)cc2)CC1`, the IC50 against Acetylcholinesterase was 101 µM; in series [6], greater than 400 µM; at Cholinesterase, 82.2 µM; in series [3], 38.3 µM; in series [4], 85.4 µM. Moreover, the A0.5 in series [2] came out at 36.9 µM.

Consider `O=C(NN=C1CC(c2ccccc2)NC(c2ccccc2)C1)c1ccc(C(F)(F)F)cc1` (configuration not stated), for which the IC50 at 24 h in series [5] was greater than 400 µM. The half-inhibitory concentration (IC50) in series [1] was 55.3 µM; against Acetylcholinesterase, 84.4 µM; in series [6], greater than 400 µM; at Cholinesterase, 99.1 µM; in series [3], 153 µM; in series [4], 65 µM. In series [2], the A0.5 was 92.1 µM.

As for `Cc1ccc(C(=O)NN=C2CC(c3ccccc3)NC(c3ccccc3)C2)cc1` (configuration not stated), in series [5], the IC50 at 24 h is greater than 400 µM. Besides, the half-inhibitory concentration (IC50) in series [1] was 69 µM; against Acetylcholinesterase, 74.9 µM; in series [6], greater than 400 µM; at Cholinesterase it was 50.1 µM; in series [3], 64.1 µM; in series [4], 53.3 µM. Besides, the A0.5 in series [2] was determined as 50.6 µM.

As to `CCOC(=O)N1CCC(=NNC(=O)c2ccc(F)cc2)CC1`, the IC50 at 24 h in series [5] is greater than 400 µM. In addition, the IC50 in series [1] was 65.5 µM; against Acetylcholinesterase, 128 µM; in series [6], greater than 400 µM; against Cholinesterase, 113 µM; in series [3], 39.2 µM; in series [4], 74.8 µM. For the same compound, the A0.5 in series [2] turned out to be 4.16 µM.

Take `O=C(NN=C1CC(c2ccccc2)NC(c2ccccc2)C1)c1ccc(F)cc1` (configuration not stated): the half-inhibitory concentration (IC50) at 24 h in series [5] was greater than 400 µM. Moreover, the IC50 in series [1] is 56.6 µM; against Acetylcholinesterase it was 91.1 µM; in series [6], greater than 400 µM; on Cholinesterase, 72.8 µM; in series [3], 83.7 µM; in series [4], 66 µM. Moreover, the A0.5 in series [2] amounted to 59.6 µM.
